High-throughput results: PubChem BioAssay, several laboratories
M1 agonist: M1 muscarinic receptor agonists, primary screen, CHO-M1 cells, Fluo-4 calcium, agonist mode; Muscarinic acetylcholine receptor M1; Fluo-4 calcium fluorescence; hits give high values; B-score at 10 µM; 64,000 tested, 3% active; AID 626, 2007;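 active = fluorescence rise, raw or as B-score row- and column-corrected plate score, outside the 99.7% band of its plate's samples, either direction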
HEK293 NFkB inh: inhibitors of PMA/ionomycin-induced NF-kB reporter, primary screen, antigen receptor NF-kB inhibitor project, cell-based, HEK-293 luciferase reporter, luminescence; HEK-293 NF-kB luciferase reporter; inhibition, % at 3 µM; 62,000 tested, 0.21% active; AID 465, 2006;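 active = inhibition above the mean of all tested compounds plus 3 SD, cut at about 40% in these data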
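System – HEK-293 cells with stable firefly luciferase reporter driven by four HIV NF-kB elements · Doses – one dose, 3 µM · Schedule – 1 h compound pre-incubation, 16 h PMA/ionomycin at 37 °C · Technique – luminescence from luciferase substrate reagent · Measure – percent inhibition normalized per plate to DMSO and reference-inhibitor controls · Replicates – tested once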
M1 antagonist: antagonists of rat M1 muscarinic receptor; B-score at 10 µM; Muscarinic acetylcholine receptor M1 (Rattus norvegicus), P08482; CHO-M1 cells, Fluo-4 calcium, ACh EC80 antagonist mode; hits give low values; 64,000 tested, 3.4% active; AID 628, 2007;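 active = calcium fluorescence response, raw or row-and-column corrected B-score, differing from the plate sample mean either way at a set confidence level, mostly lower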
DAT uptake mod: changed hDAT dopamine uptake under cocaine IC80, either direction, primary screen, cocaine antagonist project, cell-based, LLC-PK1 hDAT, [14C]-dopamine uptake, MLSMR; Sodium-dependent dopamine transporter (Homo sapiens), Q01959; LLC-PK1 hDAT cells, [14C]-dopamine uptake with cocaine IC80; actives deviate in either direction; B-score at 10 µM; 110,000 tested, 1.3% active; AID 449768, 2010;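 active = Z score or B-score, a plate-position-corrected score, falls beyond the plate's 99.7% confidence bounds, in either direction; inactive = both scores lie inside the 99.7% bounds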
Target sequence (Q01959 whole entry, looked up): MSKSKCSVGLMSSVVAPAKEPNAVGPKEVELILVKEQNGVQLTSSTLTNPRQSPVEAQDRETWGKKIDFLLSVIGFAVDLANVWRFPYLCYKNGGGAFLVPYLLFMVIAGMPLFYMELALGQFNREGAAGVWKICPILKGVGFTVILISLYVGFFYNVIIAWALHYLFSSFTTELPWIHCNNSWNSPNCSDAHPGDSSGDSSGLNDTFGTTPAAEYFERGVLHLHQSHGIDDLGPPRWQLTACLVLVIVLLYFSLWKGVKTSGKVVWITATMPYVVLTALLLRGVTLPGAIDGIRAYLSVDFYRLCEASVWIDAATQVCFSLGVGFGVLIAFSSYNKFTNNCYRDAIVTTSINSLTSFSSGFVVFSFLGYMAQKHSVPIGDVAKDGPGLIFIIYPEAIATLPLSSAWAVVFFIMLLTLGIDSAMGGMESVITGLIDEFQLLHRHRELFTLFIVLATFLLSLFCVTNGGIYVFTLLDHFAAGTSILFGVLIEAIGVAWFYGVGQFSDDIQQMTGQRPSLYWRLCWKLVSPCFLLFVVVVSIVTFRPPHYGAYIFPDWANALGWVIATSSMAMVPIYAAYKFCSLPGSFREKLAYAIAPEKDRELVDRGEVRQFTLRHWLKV
BAP1 block: inhibitors of BAP1 deubiquitinase, primary screen, biochemical, Ub-AMC fluorescence, kinetic | calls only at 20 µM | recombinant BAP1, Ub-AMC hydrolysis fluorescence kinetic; hits give low values | 72,000 tested, 0.48% active | AID 436, 2006;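 active = activity remaining at or below 50% of control, provided the compound also passes the data quality filters; inactive = the rest, including low values that fail the filters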
D1 allo mod: D1 CRE-luciferase signal change, two-sided – cell-based, HEK293 D1, dopamine EC30, D1 allosteric modulator project, primary screen; D(1A) dopamine receptor (Homo sapiens), P21728; dopamine EC30 potentiation; actives deviate in either direction; B-score at 10 µM; 58,000 tested, 5.9% active; AID 641, 2007;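 active = luminescence count or its row- and column-corrected plate score outside the 99.7% band of the plate's sample wells, on either side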
Hits are given with their value; – = inactive; · = no result given. Most compounds without a hit are left out; they make up all but 7.2% or so of the library.

SMILES	M1 agonist	HEK293 NFkB inh	M1 antagonist	DAT uptake mod	BAP1 block	D1 allo mod
CCn1c(CNc2ccc(Cl)cc2)nnc1SCC(=O)OC1CCCCC1	·	·	·	–	·	·
COc1ccc(C2C(C(=O)N3CCN(c4ccccn4)CC3)CC(=O)N2c2ccc(OC)cc2)cc1 (stereo not given)	–	–	–	–	·	-3.1
O=C(c1ccc(C(=O)N2CCN(c3cccc(Cl)c3)CC2)cc1)N1CCN(c2cccc(Cl)c2)CC1	·	·	·	·	–	·
COc1cc(C(=O)Nc2cc(-c3nc4cc(C)cc(C)c4o3)ccc2C)cc(OC)c1OC	·	·	·	·	–	·
Cc1cn(C(=O)c2cccc(Br)c2)c(C)n1	–	–	–	–	–	8
COc1cccc(C2CC(c3ccc(C)cc3)Nc3nc(N)nn32)c1 (stereo not given)	–	–	–	–	–	–
O=C(Nc1nnc(-c2ccco2)s1)c1ccccc1	–	–	–	–	–	-4.5
CCn1c(-c2ccc(N(C)C)cc2)nc2ccccc21	–	–	–	–	–	-4.94
Cc1cc(C)c2c(=O)[nH]n(C3CC(C)N(C)CC3C)c2n1 (stereo not given)	–	–	–	–	–	-1.9
Nc1nc(F)cc(Oc2ccc(F)cc2)n1	·	·	·	·	–	·
Cn1c(=O)oc2cc(S(=O)(=O)N3CCCC(C(=O)N4CC=C(c5ccccc5)CC4)C3)ccc21 (stereo not given)	3.4	–	–	·	–	–
COC(=O)C1=C(C)Nc2nc(-c3ccccc3)nn2C1c1ccc(C)o1 (stereo not given)	–	–	–	–	–	-7.3
CCc1nnc(NC(=O)c2ccc(OC)cc2OC)s1	–	–	–	–	–	-4.8
COc1ccc(/C=C2\CCc3ccccc3C2=O)cc1Cn1nc(C)cc1C	·	·	·	4.9	·	·
COc1ccccc1NC(=O)CN1CCN(CC(=O)Nc2ccccc2F)CC1	–	–	–	·	–	–
CSc1nc2n(n1)C(c1cc(Br)ccc1F)C(C(=O)N(C)C)=C(C)N2 (stereo not given)	–	–	1.6	–	–	–
Cc1ccccc1Nc1nc(N)nc(CN2C(=O)NC3(CCCCC3C)C2=O)n1 (stereo not given)	–	–	–	-7.56	–	–
NC(=O)c1ccccc1NC(=O)C(F)(F)F	·	·	·	·	–	·
Cc1cc(C)n2c(SCC(=O)NCc3ccco3)nnc2n1	–	–	–	–	–	–
O=C(O)CNc1ncnc2c1oc1ccccc12	·	·	·	·	–	·
O=C(NCCc1ccc(Cl)cc1)C1CCN(S(=O)(=O)c2cccc3nonc23)CC1	–	–	–	-2.2	–	–
COc1ccccc1-c1nc(-c2ccccn2)no1	–	–	–	–	–	-7.4
Cc1ccc(C)c(NC(=O)CSc2nc3c(c(=O)n2C)SC(C)C3)c1 (stereo not given)	–	–	–	–	–	–
CC1(C)CC(=O)C(C(c2cccnc2)C2C(=O)CC(C)(C)CC2=O)C(=O)C1	–	–	–	–	–	-5.5
CCOC(=O)C1=C(C)NC2=C(C(=O)CC(C)(C)C2)C1c1coc2ccc(C)cc2c1=O (stereo not given)	·	·	·	·	–	·
SMILES	M1 agonist	HEK293 NFkB inh	M1 antagonist	DAT uptake mod	BAP1 block	D1 allo mod
COC(=O)c1ccc(Cn2nc(C)cc2C)cc1	·	·	·	–	·	·
O=C(Cc1ccccc1)Nc1nc2ccccc2[nH]1	–	–	–	–	–	-5.5
CCCCn1c(SCn2nnc3ccccc3c2=O)nc2cc(C(=O)OC)ccc2c1=O	–	–	–	·	–	–
CC(=O)Oc1ccc2c(=O)c(-c3csc(C)n3)coc2c1	·	·	·	·	–	·
Cc1ccc(Nc2nc(C3CC3)cs2)cc1	–	–	–	·	–	-4.9
Cc1ccc(CCNC(=O)c2coc3nc4ccccc4nc23)cc1	–	–	–	·	·	–
COC(=O)Nc1ccc(S(=O)(=O)N(C)C)cc1	–	–	–	-2.8	–	–
CCCCCc1cc(=O)oc2c(C(CCN3CCCC(C)C3)c3cc(OC)c(OC)c(OC)c3)c(OC)cc(OC)c12 (stereo not given)	·	·	·	-2.9	·	·
CC(=O)c1ccc(Nc2nc(NCCO)nc(OC(C(F)(F)F)C(F)(F)F)n2)cc1	·	·	·	-6.3	·	·
c1ccc(Nc2nc(-c3cccnc3)cs2)nc1	-2.7	–	–	–	–	–
CCC(C(=O)NC1CCCC1)N(Cc1cccs1)C(=O)Cn1nnc(-c2ccc(OC)c(OC)c2)n1 (stereo not given)	·	·	·	–	·	·
Cc1cc(C)cc(OCC(=O)Nc2ccc(F)cc2)c1	·	·	·	–	·	·
O=C(CSc1nc2sc3c(c2c(=O)[nH]1)CCCC3)NCCCN1CCOCC1	·	·	·	·	–	·
CCC(=O)N[C@@H]1CC(C(C)(C)NC(=O)CC)CC=C1C (stereo not given in full)	–	·	–	-9.9	–	–
CC1CCc2sc(NC(=O)COc3ccc(Cl)cc3)c(C(N)=O)c2C1 (stereo not given)	·	·	·	·	–	·
CSc1nsc(SCCN2C(=O)c3ccccc3C2=O)n1	–	–	2.3	–	–	–
CCOC(=O)c1sc(NC(=O)c2ccc(Cc3ccccc3)cc2)nc1C	·	·	·	·	–	·
CCOC(=O)N1CCN(C(=O)c2cc(Cl)c(Cl)cc2C(=O)O)CC1	4.6	–	–	–	–	–
COc1ccc(C2C=C(c3ccc(Br)cc3)Nc3nc(N4C(=O)CCC4=O)nn32)cc1 (stereo not given)	21	–	–	–	–	–
CC1CCN(S(=O)(=O)c2ccc3c(c2)C(=O)c2cc(S(=O)(=O)N4CCC(C)CC4)ccc2-3)CC1	·	·	·	·	–	·
O=C(Nc1ccc(F)cc1)c1ccc([N+](=O)[O-])o1	·	·	·	·	–	·
CCN1CCN(c2nc3c(c(=O)[nH]c(=O)n3C)n2CCSc2nc3ccccc3s2)CC1	–	–	–	–	–	–
COc1ccc(NC(=O)CSc2nccn2-c2ccccc2)c(OC)c1	–	–	–	–	–	–
CCOc1cc(CN2CCN(CCOCCO)CC2)ccc1OC	·	·	·	-2.7	·	·
Cc1ccccc1Nc1c(N)c(=O)oc2ccccc12	·	·	·	-7.7	·	·
COc1ccc(-c2nnc(CSc3nc4ccccc4c(=O)n3CC3CCCO3)o2)cc1OC (stereo not given)	–	–	–	·	–	11
Cc1nn2c(C(F)(F)F)cc(-c3ccc(Cl)cc3)nc2c1C(=O)N1CCCCCC1	·	·	·	·	–	·
